Source: ChEMBL document CHEMBL1124962, “Synthesis and structure-affinity of a series of 7 alpha-undecylestradiol derivatives: a potential vector for therapy and imaging of estrogen-receptor-positive cancers” (J Med Chem, 1990)

Key:
[1] = molecular target: T1, Estrogen receptor (Bos taurus) (UniProt Q9XSB5+P49884); experiment: Ratio of displacement of 17-beta-[3H]-estradiol from calf uterine estrogen receptor compared to 17-beta-estradiol after 12 hr incubation; type: protein assay
Outline: (§1)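 Calf uterine cytosol (105000g, 60 min, 4 °C spin of homogenate in 5 mM sodium phosphate pH 7.5, 10 mM monothioglycerol, 10% glycerol; 0.68 mg protein in final mix) incubated at 4 °C without DMF with 10⁻⁹ M 17β-[³H]estradiol and nine competitor concentrations (3 × 10⁻¹²–10⁻⁶ M), triplicates. Dextran-coated charcoal separation, supernatant counted. RBA = IC50 ratio of estradiol to competitor ×100, mean of ≥3 experiments.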

[2] = molecular target: T1, Estrogen receptor (Bos taurus); experiment: Ratio of displacement of 17-beta-[3H]-estradiol from calf uterine estrogen receptor compared to 17-beta-estradiol after 20 hr incubation; type: protein assay; outline: as §1

| SMILES | relative binding affinity (RBA) [1] | relative binding affinity (RBA) [2] |
| --- | --- | --- |
| C=CCCCCCCCCC[C@@H]1Cc2cc(O)ccc2[C@H]2CC[C@]3(C)[C@@H](O)CC[C@H]3[C@H]12 | 0.09 | 0.09 |
| C[C@]12CC[C@@H]3c4ccc(O)cc4CC[C@H]3[C@@H]1C[C@@H](I)[C@@H]2O | 22.1 | 27.1 |
| C[C@]12CC[C@@H]3c4ccc(O)cc4C[C@@H](CCCCCCCCCCCOc4ccccc4)[C@H]3[C@@H]1CC[C@@H]2O | 0.1 | 0.1 |
| C[C@]12CC[C@@H]3c4ccc(O)cc4C[C@@H](CCCCCCCCCCCBr)[C@H]3[C@@H]1CC[C@@H]2O | 0.05 | 0.2 |
| C[C@]12CC[C@@H]3c4ccc(O)cc4C[C@@H](CCCCCCCCCCCI)[C@H]3[C@@H]1CC[C@@H]2O | 0.04 | 0.1 |
| C[C@]12CC[C@@H]3c4ccc(O)cc4C[C@@H](CCCCCCCCCCCOc4ccc(I)cc4)[C@H]3[C@@H]1CC[C@@H]2O | 0.1 | 0.09 |

Further lines, results first:

| relative binding affinity (RBA) [1] | relative binding affinity (RBA) [2] | SMILES |
| --- | --- | --- |
| 1.3 | 1.5 | C[C@]12CC[C@@H]3c4ccc(O)cc4C[C@@H](CCCCCCCCCCCF)[C@H]3[C@@H]1CC[C@@H]2O |
| 0.7 | 0.7 | C[C@]12CC[C@@H]3c4ccc(O)cc4C[C@@H](CCCCCCCCCCCCl)[C@H]3[C@@H]1CC[C@@H]2O |
| 2.9 | 2 | C[C@]12CC[C@@H]3c4ccc(O)cc4C[C@@H](CCCCCCCCCCCO)[C@H]3[C@@H]1CC[C@@H]2O |
